Values after ≈ are worked out from the molar mass of the structure shown.
How the values were obtained:
Type in all cases: functional
Mus musculus [1] = experiment: Tested for efficacy of compound in experimental systemic candidosis (mouse) after intraperitoneal treatment at dosage of 8 *100 mg kg e-1
Outline: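 Mice (female NMRI, 18–20 g; 10 per group) infected by tail-vein injection of 10⁶ CFU C. albicans no. 124. Compound was given intraperitoneally twice daily on 4 consecutive days, starting 2 h before inoculation. Efficacy was scored as survival rate up to day 9 after infection.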

Pichia kudriavzevii [2] = experiment: Tested for minimum inhibitory concentration against Candida krusei 132 (C.k) at pH 4.5.
Outline: (§1)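 Broth microdilution in malt extract broth, initial pH 4.5 or 6.5, with 1×10^3 CFU per 0.2 mL well of thawed stored cultures. Compound stocks were made in 5% DMSO/0.2% Tween 80 and diluted to final 0.05–100 μg/mL. Plates were incubated 48 h at 30 °C and read macroscopically. MIC was the lowest concentration with no detectable growth. Vehicle-only wells served as controls.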

Candida albicans [3] = experiment: Tested for minimum inhibitory concentration against Candida albicans 124 (Candida albicans) at pH of 4.5.; outline: as §1
Candida albicans [4] = experiment: Tested for minimum inhibitory concentration against Candida albicans 26 (Candida albicans) at pH 6.5.
Outline: (§2)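 Broth microdilution in malt extract broth, initial pH 6.5, 1×10^3 CFU per 0.2 mL well, from liquid-nitrogen-stored Sabouraud cultures. Compound from 0.08% stock in 5% DMSO/0.2% Tween 80, final 0.05–100 μg/mL. Visual reading after 48 h at 30 °C. MIC = lowest concentration with no detectable growth. Vehicle-only negative controls.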

Pichia kudriavzevii [5] = experiment: Tested for minimum inhibitory concentration against Candida krusei 132 (C.k) at pH of 6.5.; outline: as §1
Candida tropicalis [6] = experiment: Tested for minimum subinhibitory concentration against Candida tropicalis 43 (C.t) at pH 6.5.
Outline: (§3)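 Malt extract broth microdilution, initial pH 6.5, inoculum 1×10^3 CFU per 0.2 mL well. Compound diluted from 0.08% stock (5% DMSO/0.2% Tween 80) to final 0.05–100 μg/mL. Macroscopic reading after 48 h, 30 °C. MSIC = lowest concentration giving visible growth inhibition in at least two of three triplicates. Vehicle-only negative controls.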

Candida albicans [7] = experiment: Tested for minimum inhibitory concentration against Candida albicans 3 (Candida albicans) at pH 6.5.; outline: as §2
[8] = test system: Meyerozyma guilliermondii; experiment: Tested for minimum subinhibitory concentration against Candida guilliermondii 80 (C.g) at pH 6.5.; outline: as §3
Candida albicans [9] = experiment: Tested for minimum inhibitory concentration against Candida albicans 90 (Candida albicans) at pH 6.5.; outline: as §2
Mus musculus [10] = experiment: Tested for efficacy of compound in experimental vaginal candidosis (mouse) after intraperitoneal treatment at dosage of 4 x50 mg kg e-1
Outline: (§4)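 Female NMRI mice (18–20 g; 10 per group) were hormonally conditioned and infected intravaginally with 3.5×10^4 CFU C. albicans no. 124 in 50 μL Sabouraud's glucose broth. Four doses were given by gavage or ip, at 2 h before and 2, 18 and 24 h after infection. One day after the last dose, vaginal swabs were plated on Sabouraud agar with streptomycin (0.1 mg/mL) for 48 h at 37 °C. Failed reisolation counted as cure.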

Candida albicans [11] = experiment: Tested for minimum subinhibitory concentration against Candida albicans 124 (Candida albicans) at pH 6.5.; outline: as §3
Candida albicans [12] = experiment: Tested for minimum inhibitory concentration against Candida albicans 88 (Candida albicans) at pH 4.5.; outline: as §1
Candida albicans [13] = experiment: Tested for minimum subinhibitory concentration against Candida albicans 90 (Candida albicans) at pH 6.5.; outline: as §3
Candida albicans [14] = experiment: Tested for minimum subinhibitory concentration against Candida albicans 9 (Candida albicans) at pH 6.5.; outline: as §3
Rattus norvegicus [15] = organism: Rattus norvegicus; experiment: Tested for efficacy of compound in experimental vaginal candidosis (rat) after tropical treatment at dosage of 9x 1% drug concentration
Outline: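 Hormonally conditioned female Wistar rats (~150 g; 10 per group) were infected intravaginally with 3.5×10^4 CFU C. albicans no. 124. Intravaginal gel (0.2 mL) started 2 h post-inoculation and was applied twice daily for 4 days, giving nine applications. Vaginal swabs taken one day after the last treatment were cultured on streptomycin Sabouraud agar at 37 °C for 48 h. Cure meant no reisolation.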

Candida albicans [16] = experiment: Tested for minimum subinhibitory concentration against Candida albicans 3 (Candida albicans) at pH 6.5.; outline: as §3
Candida albicans [17] = experiment: Tested for minimum subinhibitory concentration against Candida albicans 9 (Candida albicans) at pH 4.5.
Outline: (§5)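 Malt extract broth microdilution at initial pH 4.5, 1×10^3 CFU/0.2 mL well, final compound 0.05–100 μg/mL diluted from DMSO/Tween 80 stocks. Incubation was 48 h at 30 °C with macroscopic reading. MSIC was the lowest concentration causing visible growth inhibition in at least two of three triplicates.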

Candida albicans [18] = experiment: Tested for minimum inhibitory concentration against Candida albicans 3 (Candida albicans) at pH 4.5.; outline: as §1
Candida tropicalis [19] = experiment: Tested for minimum inhibitory concentration against Candida tropicalis (C.t) at pH 4.5.; outline: as §1
Candida tropicalis [20] = experiment: Tested for minimum subinhibitory concentration against Candida tropicalis 43 (C.t) at pH 4.5.; outline: as §5
Pichia kudriavzevii [21] = experiment: Tested for minimum inhibitory concentration against Candida krusei 132 (C.k) at pH 6.5.; outline: as §2
Candida albicans [22] = experiment: Tested for minimum inhibitory concentration against Candida albicans 26 (Candida albicans) at pH 4.5.; outline: as §1
Pichia kudriavzevii [23] = experiment: Tested for minimum inhibitory concentration against Candida krusei 132 (C.k) at pH of 4.5.; outline: as §1
Candida albicans [24] = experiment: Tested for minimum subinhibitory concentration against Candida albicans 124 (Candida albicans) at pH 4.5.; outline: as §5
Candida tropicalis [25] = experiment: Tested for minimum inhibitory concentration against Candida tropicalis 43 (C.t) at pH of 4.5.; outline: as §1
Candida tropicalis [26] = experiment: Tested for minimum inhibitory concentration against Candida tropicalis 43 (C.t) at pH 6.5.; outline: as §2
[27] = test system: Meyerozyma guilliermondii; experiment: Tested for minimum inhibitory concentration against Candida guilliermondii 80 (C.g) at pH 6.5.; outline: as §2
Mus musculus [28] = organism: Mus musculus; experiment: Tested for efficacy of compound in experimental vaginal candidosis (mouse) after oral treatment at dosage of 4 x150 mg kg e-1
Outline: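 Vaginal candidiasis in hormonally conditioned female NMRI mice (18–20 g), 10 per group, inoculated intravaginally with 50 μL Sabouraud's glucose broth containing 3.5×10^4 CFU C. albicans no. 124. Dosed four times per gavage, 2 h before and 2, 18 and 24 h after infection. Vaginal swabs plated on Sabouraud's glucose agar with streptomycin (0.1 mg/mL), 48 h at 37 °C. Cure = failed reisolation.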

Rattus norvegicus [29] = experiment: Tested for efficacy of compound in experimental vaginal candidosis (rat) after intraperitoneal treatment at dosage of 2x 50 mg kg e-1
Outline: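 Female Wistar rats (~150 g; 10 per group) were hormonally conditioned and infected intravaginally with 3.5×10^4 CFU C. albicans no. 124 in 50 μL broth. Intraperitoneal dosing was given twice, 2 h before and 18 h after infection. Swabs taken one day after the last dose were plated on streptomycin Sabouraud agar (48 h, 37 °C). Cure meant failed reisolation.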

Mus musculus [30] = organism: Mus musculus; experiment: Tested for efficacy of compound in experimental vaginal candidosis (mouse) after oral treatment at dosage of 4 x300 mg kg e-1; outline: as §4
Candida albicans [31] = experiment: Tested for minimum inhibitory concentration against Candida albicans 124 (Candida albicans) at pH 6.5.; outline: as §2

MIC (Pichia kudriavzevii [2]): > 100 µg/mL
MIC (Candida albicans [3]): 1.56 µg/mL (≈ 1.38 µM)
MIC (Candida albicans [4]): > 100 µg/mL
MIC (Pichia kudriavzevii [5]): > 100 µg/mL
MIC (Candida albicans [7]): > 100 µg/mL
MIC (Candida albicans [9]): 100 µg/mL (≈ 88.8 µM)
MIC (Candida albicans [12]): 12.5 µg/mL (≈ 11.1 µM)
MIC (Candida albicans [18]): 6.25 µg/mL (≈ 5.55 µM)
MIC (Candida tropicalis [19]): 1.56 µg/mL (≈ 1.38 µM)
MIC (Pichia kudriavzevii [21]): > 100 µg/mL
MIC (Candida albicans [22]): 6.25 µg/mL (≈ 5.55 µM)
MIC (Pichia kudriavzevii [23]): > 100 µg/mL
MIC (Candida tropicalis [25]): 1.56 µg/mL (≈ 1.38 µM)
MIC (Candida tropicalis [26]): 100 µg/mL (≈ 88.8 µM)
MIC [27]: > 100 µg/mL
MIC (Candida albicans [31]): 50 µg/mL (≈ 44.4 µM)
SMILES: CC[C@@H](C)[C@H]1C(=O)NCC(=O)N(C)[C@@H](C(C)C)C(=O)N[C@@H](Cc2ccc(OC)cc2)C(=O)O[C@H](C)C(=O)N2CCCC[C@H]2C(=O)N(C)[C@@H](C(C)C)C(=O)N[C@@H](C(C)C)C(=O)N(C)[C@@H](CC(=O)O)C(=O)N(C)[C@@H]([C@@H](C)CC)C(=O)N1C
Efficacy (Mus musculus [1]): 100%
MSIC (Candida tropicalis [6]): 6.25 µg/mL
MSIC [8]: 12.5 µg/mL
Efficacy (Mus musculus [10]): 7%
MSIC (Candida albicans [11]): 3.12 µg/mL
MSIC (Candida albicans [13]): 3.12 µg/mL
MSIC (Candida albicans [14]): 12.5 µg/mL
Efficacy (Rattus norvegicus [15]): 100%
MSIC (Candida albicans [16]): 6.25 µg/mL
MSIC (Candida albicans [17]): 0.78 µg/mL
MSIC (Candida tropicalis [20]): 0.8 µg/mL
MSIC (Candida albicans [24]): 0.4 µg/mL
Efficacy (Mus musculus [28]): 31%
Efficacy (Rattus norvegicus [29]): 0%
Efficacy (Mus musculus [30]): 64%

Reference: ChEMBL document CHEMBL1127799, “Derivatives of a novel cyclopeptolide. 1. Synthesis, antifungal activity, and structure-activity relationships” (1994)
